Test results: ChEMBL document CHEMBL1687824, “Overexpression of patA and patB, which encode ABC transporters, is associated with fluoroquinolone resistance in clinical isolates of Streptococcus pneumoniae” (2011)

Experiments:
Streptococcus pneumoniae [1] = test: Antibacterial activity against wild type Streptococcus pneumoniae M4 NCTC 7465 type 1 by standardized agar doubling dilution method in presence of 20 ug/ml reserpine efflux pump inhibitor; assay type: functional
Summary of the method: (§1)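 MIC by agar doubling dilution following BSAC guidelines. Strains grown in brain heart infusion broth 24 h at 37°C in 5% CO2. Where an efflux pump inhibitor applies, MIC redetermined with reserpine at 20 μg/ml or sodium orthovanadate at 50 μM. Synergy taken as a fall in MIC of ≥2 dilutions with inhibitor present. Dye resistance defined relative to R6 (both dyes ≥2 dilutions higher).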

Streptococcus pneumoniae [2] = test: Antibacterial activity against dye-resistant Streptococcus pneumoniae M46 DR overexpressing patA, patB by standardized agar doubling dilution method in presence of 20 ug/ml reserpine efflux pump inhibitor; assay type: functional
Summary of the method: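 MICs were determined by BSAC agar doubling dilution in the presence of reserpine at 20 μg/ml. Strains were grown in BHI broth for 24 h at 37°C in 5% CO2, with R6 as control. Synergy was defined as an MIC drop of ≥2 dilutions with the inhibitor.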

Streptococcus pneumoniae [3] = test: Antibacterial activity against dye-resistant Streptococcus pneumoniae M55 DR overexpressing patA, patB by standardized agar doubling dilution method in presence of 20 ug/ml reserpine efflux pump inhibitor; assay type: functional; summary of the method: as §1
Streptococcus pneumoniae [4] = test: Antibacterial activity against wild-type Streptococcus pneumoniae R6 by standardized agar doubling dilution method
Streptococcus pneumoniae [5] = test: Antibacterial activity against dye-resistant Streptococcus pneumoniae M46 DR overexpressing patA, patB by standardized agar doubling dilution method in presence of 50 uM sodium orthovanadate efflux pump inhibitor; assay type: functional
Summary of the method: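 MICs were determined by BSAC agar doubling dilution in the presence of sodium orthovanadate at 50 μM. Cultures were grown in BHI broth for 24 h at 37°C in 5% CO2, with R6 as control. Synergy was defined as an MIC reduction of ≥2 dilutions with the inhibitor present.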

Compound `CC[n+]1c(-c2ccccc2)c2cc(N)ccc2c2ccc(N)cc21.[Br-]` [HOMIDIUM BROMIDE] has an MIC (Streptococcus pneumoniae [1]) of 0.3 µg/mL, an MIC (Streptococcus pneumoniae [2]) of 0.5 µg/mL and an MIC (Streptococcus pneumoniae [3]) of 0.5 µg/mL. The MIC (Streptococcus pneumoniae [4]) was 1 µg/mL and the MIC (Streptococcus pneumoniae [5]) was 1 µg/mL.
